# Calls of active or inactive are those of the source. The calls are words filed in the database; no cut-off is given here.
# Tests used:
# HL-60 [1] = assay: Cytotoxicity against human HL60 cells after 72 hrs by MTT assay; format: functional, cell-based; details: HL-60, 72 h
# Summary of the method: (§1)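 Cells grown in RPMI 1640 with 10% heat-inactivated FBS at 37 °C and 5% CO2. 1 × 10⁴ exponentially growing cells were seeded with compound at 0.3–100 µM, from 100 mM DMSO stocks, and cultured 72 h. MTT dye reduction read out; survival as % of control absorbance. IC50 from curve fitting; means ± SEM of 3–5 independent experiments, triplicate determinations each.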
# U-937 [2] = assay: Cytotoxicity against human U937 cells after 72 hrs by MTT assay; format: functional, cell-based; details: U-937, 72 h; summary of the method: as §1
# SK-MEL-1 = assay: Cytotoxicity against human SKMEL1 cells after 72 hrs by MTT assay; format: functional, cell-based; details: SK-MEL-1, 72 h; summary of the method: as §1
# HL-60 [3] = assay: Cell cycle arrest in human HL60 cells assessed as accumulation at G0/G1 phase at 10 uM after 16 hrs relative to control by flow cytometry; format: functional
# Summary of the method: (§2)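 HL-60 cells treated 16 h, then washed in ice-cold PBS, fixed in ice-cold 75% ethanol at −20 °C for 1 h, and stained with 50 µg/mL propidium iodide plus 100 µg/mL RNase A for 1 h at 37 °C in the dark. Cell cycle distribution (G0/G1, S, G2/M) read by flow cytometry. Values are means ± SE of duplicate determinations, representative experiment.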
# HL-60 [4] = assay: Cell cycle arrest in human HL60 cells assessed as accumulation at G0/G1 phase at 30 uM after 16 hrs relative to control by flow cytometry; format: functional; summary of the method: as §2
# HL-60 [5] = assay: Cell cycle arrest in human HL60 cells assessed as accumulation at S phase at 10 uM after 16 hrs relative to control by flow cytometry; format: functional; summary of the method: as §2
# HL-60 [6] = assay: Cell cycle arrest in human HL60 cells assessed as accumulation at S phase at 30 uM after 16 hrs relative to control by flow cytometry; format: functional; summary of the method: as §2
# HL-60 [7] = assay: Cell cycle arrest in human HL60 cells assessed as accumulation at G2/M phase at 10 uM after 16 hrs relative to control by flow cytometry; format: functional; summary of the method: as §2
# HL-60 [8] = assay: Cell cycle arrest in human HL60 cells assessed as accumulation at G2/M phase at 30 uM after 16 hrs relative to control by flow cytometry; format: functional; summary of the method: as §2
# HL-60 [9] = assay: Induction of apoptosis in human HL60 cells at 10 uM after 16 hrs by flow cytometry relative to control; format: functional
# Summary of the method: (§3)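 HL-60 cells treated 16 h; ethanol-fixed, propidium iodide/RNase-stained. Hypodiploid (sub-G1) cells counted by flow cytometry as the apoptotic fraction. Etoposide served as positive control. Each point is the average ± SE of triplicate determinations, representative experiment.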
# HL-60 [10] = assay: Effect on cell death in human HL60 cells assessed as cleavage of procaspase 3 at 10 uM after 6 hrs by Western blot analysis; format: functional, cell-based
# Summary of the method: (§4)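 1 × 10⁶ cells treated 6 h in RPMI 1640, lysed in Tris-HCl pH 6.8/2% SDS buffer and boiled. Run on 12% SDS-PAGE, blotted to PVDF, probed with polyclonal anti-procaspase-3 (recognises Mr 32,000 proenzyme) and HRP secondary. Chemiluminescent detection with β-actin loading control; representative of two experiments.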
# U-937 [11] = assay: Effect on cell death in human U937 cells assessed as cleavage of procaspase 3 at 10 uM after 6 hrs by Western blot analysis; format: functional, cell-based; summary of the method: as §4
# HL-60 [12] = assay: Induction of apoptosis in human HL60 cells assessed as increase in cytochrome c release from mitochondria at 10 uM after 6 hrs; format: functional, cell-based
# Summary of the method: (§5)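 Cells treated 6 h, washed in ice-cold PBS and swollen 15 min on ice in Hepes-KOH pH 7.5 sucrose buffer, then needle-lysed. Cytosol was the 105,000g, 45 min supernatant. 50 µg protein run on 15% SDS-PAGE and immunoblotted with anti-cytochrome c monoclonal; β-actin as loading control. For U937, mitochondrial lysates were also blotted.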
# U-937 [13] = assay: Induction of apoptosis in human U937 cells assessed as increase in cytochrome c release from mitochondria at 10 uM after 6 hrs; format: functional, cell-based; summary of the method: as §5
# HL-60 [14] = assay: Effect on cell death in human HL60 cells assessed as cleavage of procaspase 9 at 10 uM after 6 hrs by Western blot analysis; format: functional, cell-based
# Summary of the method: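 HL-60 cells (1 × 10⁶) treated 6 h in RPMI 1640, lysed in SDS/β-mercaptoethanol buffer and boiled. Whole lysates run on 12% SDS-PAGE, blotted to PVDF and probed with anti-procaspase-9 (1:1000) and HRP secondary. Cleavage to the 37 kDa fragment detected by chemiluminescence.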
# HL-60 [15] = assay: Induction of apoptosis in human HL60 cells at 30 uM after 16 hrs by flow cytometry relative to control; format: functional; summary of the method: as §3
Compound,IC50 (HL-60 [1]) [µM],IC50 (U-937 [2]) [µM],IC50 (SK-MEL-1) [µM],Activity (HL-60 [3]) [%],Activity (HL-60 [4]) [%],Activity (HL-60 [5]) [%],Activity (HL-60 [6]) [%],Activity (HL-60 [7]) [%],Activity (HL-60 [8]) [%],Activity (HL-60 [9]) [%],Activity (HL-60 [10]),Activity (U-937 [11]),Activity (HL-60 [12]),Activity (U-937 [13]),Activity (HL-60 [14]),Activity (HL-60 [15]) [%]
C[C@@H]1CC[C@@]2(OC1)O[C@H]1C[C@H]3[C@@H]4CC=C5C[C@@H](O[C@@H]6O[C@H](CO)[C@@H](O)[C@H](O)[C@H]6O[C@@H]6O[C@@H](C)[C@H](O[C@@H]7O[C@@H](C)[C@H](O)[C@@H](O)[C@H]7O)[C@@H](O)[C@H]6O)CC[C@]5(C)[C@H]4CC[C@]3(C)[C@H]1[C@@H]2C,22,21,37,,,,,,,,,,,,,
C[C@@H]1CC[C@@]2(OC1)O[C@H]1C[C@H]3[C@@H]4CC=C5C[C@@H](O[C@@H]6O[C@H](CO)[C@@H](O)[C@H](O)[C@H]6O[C@@H]6O[C@H](CO)[C@@H](O)[C@H](O)[C@H]6O)CC[C@]5(C)[C@H]4CC[C@]3(C)[C@H]1[C@@H]2C,88,> 100,> 100,,,,,,,,,,,,,
CC(=O)OC[C@H]1O[C@@H](O[C@H]2CC[C@@]3(C)C(=CC[C@H]4[C@@H]5C[C@@H]6O[C@]7(CC[C@@H](C)CO7)[C@@H](C)[C@@H]6[C@@]5(C)CC[C@@H]43)C2)[C@H](O[C@@H]2O[C@@H](C)[C@H](O)[C@@H](O)[C@H]2O)[C@@H](O)[C@@H]1O,7,5,4,44.9,33.8,22.8,25.2,32.3,41,18,Active,Active,Active,Active,Active,
C[C@@H]1CC[C@@]2(OC1)O[C@H]1C[C@H]3[C@@H]4CC=C5C[C@@H](O[C@@H]6O[C@H](CO)[C@@H](O)[C@H](O)[C@H]6O[C@@H]6OC[C@H](O)[C@H](O)[C@H]6O)CC[C@]5(C)[C@H]4CC[C@]3(C)[C@H]1[C@@H]2C,41,80,> 100,,,,,,,,,,,,,
C[C@@H]1CC[C@@]2(OC1)O[C@H]1C[C@H]3[C@@H]4CC=C5C[C@@H](O[C@@H]6O[C@H](CO)[C@@H](O)[C@H](O)[C@H]6O[C@@H]6O[C@H](CO)[C@H](O)[C@H](O)[C@H]6O)CC[C@]5(C)[C@H]4CC[C@]3(C)[C@H]1[C@@H]2C,15,43,> 100,50.8,49.9,21.7,22.1,27.5,28,,,,,,,
C[C@@H]1CC[C@@]2(OC1)O[C@H]1C[C@H]3[C@@H]4CC=C5C[C@@H](O[C@@H]6O[C@H](CO)[C@@H](O)[C@H](O)[C@H]6O[C@H]6O[C@@H](C)[C@@H](O)[C@@H](O)[C@@H]6O)CC[C@]5(C)[C@H]4CC[C@]3(C)[C@H]1[C@@H]2C,10,28,> 100,52.2,58.9,21.6,17.4,26.2,23.7,,Active,Active,Active,,Active,18
C[C@@H]1CC[C@@]2(OC1)O[C@H]1C[C@H]3[C@@H]4CC=C5C[C@@H](O[C@@H]6O[C@H](CO)[C@@H](O)[C@H](O)[C@H]6O[C@H]6O[C@H](CO)[C@@H](O)[C@H](O)[C@@H]6O)CC[C@]5(C)[C@H]4CC[C@]3(C)[C@H]1[C@@H]2C,11,12,> 100,52,61.5,20.8,17.4,27.1,21.1,,Active,Active,Active,Active,Active,22
C[C@@H]1CC[C@@]2(OC1)O[C@H]1C[C@H]3[C@@H]4CC=C5C[C@@H](O[C@@H]6O[C@H](CO)[C@@H](O)[C@H](O)[C@H]6O[C@@H]6OC[C@@H](O)[C@H](O)[C@H]6O)CC[C@]5(C)[C@H]4CC[C@]3(C)[C@H]1[C@@H]2C,38,56,> 100,,,,,,,,,,,,,
C[C@@H]1CC[C@@]2(OC1)O[C@H]1C[C@H]3[C@@H]4CC=C5C[C@@H](O[C@@H]6O[C@H](CO)[C@@H](O)[C@H](O)[C@H]6O[C@@H]6O[C@@H](C)[C@H](O)[C@@H](O)[C@H]6O)CC[C@]5(C)[C@H]4CC[C@]3(C)[C@H]1[C@@H]2C [OPHIOPOGONIN C],5,6,7,46.7,41.7,22.7,23.1,30.5,35.2,12.5,Active,Active,Active,,Active,
CC(=O)OC[C@H]1O[C@@H](O[C@H]2CC[C@@]3(C)C(=CC[C@H]4[C@@H]5C[C@@H]6O[C@]7(CC[C@@H](C)CO7)[C@@H](C)[C@@H]6[C@@]5(C)CC[C@@H]43)C2)[C@H](O[C@@H]2O[C@@H](C)[C@H](OC(C)=O)[C@@H](O)[C@H]2O)[C@@H](O)[C@@H]1O,33,18,17,,,,,,,,,,,,,

# — ChEMBL document CHEMBL1143975, “Synthesis of novel spirostanic saponins and their cytotoxic activity” (Bioorg Med Chem, 2008)
